From ChEMBL document CHEMBL4359878, “Discovery of 4-piperazinyl-2-aminopyrimidine derivatives as dual inhibitors of JAK2 and FLT3” (Eur J Med Chem, 2019)

Assays:
HEL [1] = assay: Induction of apoptosis in human HEL cells assessed as late apoptotic cells at 0.33 uM after 72 hrs by FITC-annexin V/propidium iodide-double staining based flow cytometry (reference value: 1.63%); assay type: functional
HEL [2] = assay: Induction of apoptosis in human HEL cells assessed as late apoptotic cells at 9 uM after 72 hrs by FITC-annexin V/propidium iodide-double staining based flow cytometry (reference value: 1.63%); assay type: functional
HEL [3] = assay: Induction of apoptosis in human HEL cells assessed as necrotic cells at 9 uM after 72 hrs by FITC-annexin V/propidium iodide-double staining based flow cytometry (reference value: 2.40%); assay type: functional
HEL [4] = assay: Induction of apoptosis in human HEL cells assessed as necrotic cells at 1 uM after 72 hrs by FITC-annexin V/propidium iodide-double staining based flow cytometry (reference value: 2.40%); assay type: functional
HEL [5] = assay: Induction of cell cycle arrest in human HEL cells assessed as accumulation at G1 phase at 9 uM after 72 hrs by propidium iodide-staining based flow cytometry (reference value: 43.12%); assay type: functional
In short: (§1)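 Subconfluent HEL cells were treated for 72 h at 0.33, 1.0, 3.0 or 9.0 μM, with untreated cells as control. Cultures were pulsed with 10 μM BrdU for 30 min at 37 °C before harvest, then PBS-washed, fixed in 70% ethanol and denatured in 2 M HCl. After neutralization, cells were stained with fluorescein anti-BrdU antibody and propidium iodide. DNA content was measured by flow cytometry with 488 nm excitation.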

HEL [6] = assay: Induction of apoptosis in human HEL cells assessed as necrotic cells at 3 uM after 72 hrs by FITC-annexin V/propidium iodide-double staining based flow cytometry (reference value: 2.40%); assay type: functional
HEL [7] = assay: Induction of cell cycle arrest in human HEL cells assessed as accumulation at S phase at 3 uM after 72 hrs by propidium iodide-staining based flow cytometry (reference value: 41.47%); assay type: functional; in short: as §1
HEL [8] = assay: Induction of apoptosis in human HEL cells after 72 hrs by FITC-annexin V/propidium iodide-double staining based flow cytometry; assay type: functional, cell-based
HEL [9] = assay: Induction of apoptosis in human HEL cells assessed as necrotic cells at 0.33 uM after 72 hrs by FITC-annexin V/propidium iodide-double staining based flow cytometry (reference value: 2.40%); assay type: functional
HEL [10] = assay: Induction of cell cycle arrest in human HEL cells assessed as accumulation at G1 phase at 0.33 uM after 72 hrs by propidium iodide-staining based flow cytometry (reference value: 43.12%); assay type: functional; in short: as §1
HEL [11] = assay: Antiproliferative activity against human HEL cells assessed as growth inhibition after 72 hrs by CCK-8 assay; assay type: functional
In short: (§2)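 CCK-8 viability readout. Cells were cultured in RPMI 1640 with 10% FBS and 1% penicillin/streptomycin and seeded at 3000 (HEL), 5000 (MV4-11) or 3000 (HL60) cells/well. Increasing compound concentrations were applied for 72 h, then CCK-8 was added for a further 3 h and absorbance read at 450 nm. Inhibition = (1−A_sample/A_control)×100, normalized to DMSO controls. Value is the mean of three independent measurements, obtained by curve fitting.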

HEL [12] = assay: Induction of cell cycle arrest in human HEL cells assessed as accumulation at S phase at 0.33 uM after 72 hrs by propidium iodide-staining based flow cytometry (reference value: 41.47%); assay type: functional; in short: as §1
[13] = molecular target: Tyrosine-protein kinase JAK2 (Homo sapiens, UniProt O60674); assay: Inhibition of N-terminal His-tagged human JAK2 catalytic domain (826 to 1132 resiudes) expressed in baculovirus expression system using FAM-labeled peptide as substrate preincubated for 10 mins followed by substrate addition measured after 1 hr in presence of ATP by mobility shift assay
Sequence of Tyrosine-protein kinase JAK2 (O60674 whole entry, the tested form may be a part): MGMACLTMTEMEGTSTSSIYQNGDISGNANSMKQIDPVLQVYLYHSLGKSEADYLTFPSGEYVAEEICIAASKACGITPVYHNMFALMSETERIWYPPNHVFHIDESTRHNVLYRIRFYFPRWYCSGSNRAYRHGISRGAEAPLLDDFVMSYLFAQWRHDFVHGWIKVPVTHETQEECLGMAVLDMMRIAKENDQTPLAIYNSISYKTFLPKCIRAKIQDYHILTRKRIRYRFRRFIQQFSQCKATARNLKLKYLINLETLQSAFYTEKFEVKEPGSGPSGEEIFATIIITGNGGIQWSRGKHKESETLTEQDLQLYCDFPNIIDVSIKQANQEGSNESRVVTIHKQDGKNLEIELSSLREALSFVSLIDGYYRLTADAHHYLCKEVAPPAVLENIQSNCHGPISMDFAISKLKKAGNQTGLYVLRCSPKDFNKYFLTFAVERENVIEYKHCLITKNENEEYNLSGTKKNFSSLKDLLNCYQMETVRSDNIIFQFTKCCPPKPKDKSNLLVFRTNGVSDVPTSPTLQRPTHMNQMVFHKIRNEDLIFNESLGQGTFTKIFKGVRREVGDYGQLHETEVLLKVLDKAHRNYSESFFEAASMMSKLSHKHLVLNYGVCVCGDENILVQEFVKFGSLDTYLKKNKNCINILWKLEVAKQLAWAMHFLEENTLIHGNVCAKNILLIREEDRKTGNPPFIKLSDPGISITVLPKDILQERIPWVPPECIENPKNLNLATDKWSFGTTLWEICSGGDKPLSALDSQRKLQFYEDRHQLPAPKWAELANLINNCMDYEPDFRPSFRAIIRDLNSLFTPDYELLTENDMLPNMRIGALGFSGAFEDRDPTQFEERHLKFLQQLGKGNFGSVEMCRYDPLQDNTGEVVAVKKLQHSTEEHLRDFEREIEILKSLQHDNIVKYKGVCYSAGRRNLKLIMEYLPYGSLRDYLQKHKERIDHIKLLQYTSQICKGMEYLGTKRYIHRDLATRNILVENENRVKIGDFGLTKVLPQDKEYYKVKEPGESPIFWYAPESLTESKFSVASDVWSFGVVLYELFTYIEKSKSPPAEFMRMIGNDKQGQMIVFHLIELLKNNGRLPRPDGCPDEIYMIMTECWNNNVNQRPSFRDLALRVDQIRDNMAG
In short: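 Caliper mobility-shift assay with recombinant kinase in 50 mM HEPES pH 7.5, 0.0015% Brij-35. Compound was diluted from DMSO and preincubated with enzyme for 10 min at room temperature. FAM-labeled peptide plus ATP was then added and the reaction run for 1 h at 28 °C. It was stopped with an EDTA (50 mM) buffer. Conversion gave percent inhibition relative to max/min controls, and IC50 came from a four-parameter Hill fit. Duplicate wells were used.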

HL-60 = assay: Antiproliferative activity against human HL60 cells assessed as growth inhibition after 72 hrs by CCK-8 assay; assay type: functional; settings: HL-60, 72 h; in short: as §2
HEL [14] = assay: Induction of cell cycle arrest in human HEL cells assessed as accumulation at G2 phase at 3 uM after 72 hrs by propidium iodide-staining based flow cytometry (reference value: 15.10%); assay type: functional; in short: as §1
[15] = molecular target: Receptor-type tyrosine-protein kinase FLT3 (Homo sapiens) (UniProt P36888); settings: at 100 nM
Sequence of Receptor-type tyrosine-protein kinase FLT3 (Homo sapiens) (P36888 whole entry): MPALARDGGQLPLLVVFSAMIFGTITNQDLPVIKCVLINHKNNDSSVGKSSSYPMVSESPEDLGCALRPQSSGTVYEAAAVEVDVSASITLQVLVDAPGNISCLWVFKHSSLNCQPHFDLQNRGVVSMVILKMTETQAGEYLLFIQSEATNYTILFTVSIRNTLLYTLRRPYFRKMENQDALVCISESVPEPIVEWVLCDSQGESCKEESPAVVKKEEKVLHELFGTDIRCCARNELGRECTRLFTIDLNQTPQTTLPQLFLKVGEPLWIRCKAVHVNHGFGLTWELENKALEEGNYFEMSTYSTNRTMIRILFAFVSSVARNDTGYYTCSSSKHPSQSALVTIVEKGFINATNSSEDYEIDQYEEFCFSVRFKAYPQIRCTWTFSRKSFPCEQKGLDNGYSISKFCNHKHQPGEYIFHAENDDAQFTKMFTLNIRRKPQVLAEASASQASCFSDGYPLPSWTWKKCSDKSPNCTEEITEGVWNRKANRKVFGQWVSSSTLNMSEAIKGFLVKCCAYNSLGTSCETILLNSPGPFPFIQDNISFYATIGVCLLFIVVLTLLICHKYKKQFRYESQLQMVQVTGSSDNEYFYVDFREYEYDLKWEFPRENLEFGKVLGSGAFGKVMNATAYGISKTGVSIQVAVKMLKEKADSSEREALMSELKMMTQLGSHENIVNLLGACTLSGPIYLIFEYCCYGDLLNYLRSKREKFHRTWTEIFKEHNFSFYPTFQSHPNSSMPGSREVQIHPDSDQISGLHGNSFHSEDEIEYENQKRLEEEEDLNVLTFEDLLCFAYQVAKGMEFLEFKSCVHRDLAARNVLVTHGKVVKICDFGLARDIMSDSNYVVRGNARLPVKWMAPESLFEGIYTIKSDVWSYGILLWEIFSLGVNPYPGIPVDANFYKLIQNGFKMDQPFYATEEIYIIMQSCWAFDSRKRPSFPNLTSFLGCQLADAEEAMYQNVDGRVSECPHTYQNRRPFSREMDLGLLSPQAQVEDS

HEL [16] = assay: Induction of apoptosis in human HEL cells assessed as late apoptotic cells at 3 uM after 72 hrs by FITC-annexin V/propidium iodide-double staining based flow cytometry (reference value: 1.63%); assay type: functional
HEL [17] = assay: Induction of cell cycle arrest in human HEL cells assessed as accumulation at S phase at 1 uM after 72 hrs by propidium iodide-staining based flow cytometry (reference value: 41.47%); assay type: functional; in short: as §1

In the case of `CC(=O)c1ccc(NC(=O)N2CCN(c3ccnc(Nc4ccc(N5CCOCC5)cc4)n3)CC2)cc1`, the Activity (HEL [1]) is reported as 4.3%, the Activity (HEL [2]) is reported as 30.4% and the Activity (HEL [3]) is reported as 9.77%. It also gave an Activity (HEL [4]) of 12.73%, an Activity (HEL [5]) of 78.05% and an Activity (HEL [6]) of 7%. The Activity (HEL [7]) was 22.24%, the Activity (HEL [8]) was “Dose-dependent effect” and the Activity (HEL [9]) was 3.3%. It also gave an Activity (HEL [10]) of 54.07%, a GI50 (HEL [11]) of 4.3 µM and an Activity (HEL [12]) of 38.62%. It also gave an IC50 [13] of 0.027 µM, a GI50 (HL-60) of 16.5 µM and an Activity (HEL [14]) of 5.91%. For the same compound, the inhibition [15] was 80.7%, the Activity (HEL [16]) was 33.6% and the Activity (HEL [17]) was 31.59%.
